{
  "source": "paper PMC10009879",
  "about": "(RSC Advances, 2023)",
  "key": {"α-glucosidase [1]": {"system": "α-glucosidase", "assay": "α-Glucosidase inhibition type and inhibition constants by Lineweaver–Burk plots", "type": "biochemical, Saccharomyces cerevisiae", "outline": "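Yeast (Saccharomyces cerevisiae) α-glucosidase with 4-nitrophenyl […]-D-glucopyranoside (pNPG) as substrate. The test compound was run at 0, 1.98, 3.97 and 7.93 μM, each in three replicates. Inhibition type was assigned from Lineweaver–Burk plots using a modified published method. Ki (free enzyme) and K′i (enzyme–substrate complex) were derived from the same data.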"}, "α-glucosidase [2]": {"system": "α-glucosidase", "assay": "Screening of α-glucosidase inhibitory activity", "type": "biochemical, Saccharomyces cerevisiae", "conditions": "times better than acarbose"}, "yeast α-glucosidase": {"molecular_target": "yeast α-glucosidase", "conditions": "in vitro; cited from earlier work"}, "[3]": {"system": "STZ-induced diabetic rats", "conditions": "cited from earlier work"}, "[4]": {"system": "mice fed a high fat and high sucrose diet", "conditions": "cited from earlier work"}, "α-glucosidase [5]": {"molecular_target": "α-glucosidase", "conditions": "previous study; ref Zhang et al., 23; cited from earlier work"}, "α-glucosidase [6]": {"system": "α-glucosidase", "conditions": "cited from earlier work"}},
  "data": [
    {"smiles": "O=c1c(O)c(-c2ccc(O)c(O)c2)oc2c(Br)c(O)cc(O)c12", "note": "[Compound 5a, 8-Bromoquercetin]", "values": [
      {"measurement": "type of α-glucosidase inhibition", "setting": "α-glucosidase [1]; Lineweaver–Burk plots, 0, 1.98, 3.97, 7.93 μM", "result": "mixed mode inhibitor"},
      {"measurement": "Ki", "setting": "α-glucosidase [1]; read-out: inhibition constant binding with the free enzyme (Ki), secondary plot", "result": "5.58 ± 0.35", "unit": "µM"},
      {"measurement": "inhibition constant binding with the enzyme–substrate complex (K′i)", "setting": "α-glucosidase [1]; secondary plot", "result": "10.33 ± 0.85", "unit": "µM"},
      {"measurement": "α-glucosidase inhibition relative to the standard drug acarbose", "setting": "α-glucosidase [2]", "result": "thirty-seven times better"}
    ]},
    {"smiles": "O=c1c(O)c(-c2cc(O)c(O)c(O)c2)oc2cc(O)cc(O)c12", "note": "[myricetin]", "values": [
      {"measurement": "IC50 yeast α-glucosidase", "setting": "yeast α-glucosidase", "result": 5, "unit": "µg/mL"},
      {"measurement": "effect on fasting blood glucose level", "setting": "[3]", "result": "cut down the fasting blood glucose level"},
      {"measurement": "effect on fasting blood glucose level", "setting": "[4]", "result": "cut down the fasting blood glucose level"}
    ]},
    {"smiles": "C[C@@H]1O[C@@H](Oc2c(-c3ccc(O)c(O)c3)oc3cc(O)cc(O)c3c2=O)[C@H](O)[C@H](O)[C@H]1O", "note": "[Compound 6, quercitrin]", "values": [
      {"measurement": "IC50 α-glucosidase inhibition", "setting": "α-glucosidase [5]", "result": "215 ± 4", "unit": "µg/mL"}
    ]},
    {"smiles": "O=c1c(O)c(-c2ccc(O)cc2)oc2cc(O)cc(O)c12", "note": "[Compound 3, kaempferol]", "values": [
      {"measurement": "α-glucosidase inhibition", "setting": "α-glucosidase [6]", "result": "~95.1", "unit": "%"}
    ]}
  ]
}
